Screening results (PubChem BioAssay)
KDM4C inh – KDM4C (human) demethylase inhibition. 0.15% of 96,000 active. AID 720574. Q9H3R0. inhibition, % at 12.5 µM. GST-KDM4C 2-372, H3K9me3 peptide, LANCE TR-FRET;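 active = mean replicate inhibition above about 25%, with at least 55% of replicates also reaching it, limit read from the data, passing the limit was not always enough; inconclusive = only one of those two conditions met; inactive = neither condition met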
Target sequence (Q9H3R0 2-372 limits assumed): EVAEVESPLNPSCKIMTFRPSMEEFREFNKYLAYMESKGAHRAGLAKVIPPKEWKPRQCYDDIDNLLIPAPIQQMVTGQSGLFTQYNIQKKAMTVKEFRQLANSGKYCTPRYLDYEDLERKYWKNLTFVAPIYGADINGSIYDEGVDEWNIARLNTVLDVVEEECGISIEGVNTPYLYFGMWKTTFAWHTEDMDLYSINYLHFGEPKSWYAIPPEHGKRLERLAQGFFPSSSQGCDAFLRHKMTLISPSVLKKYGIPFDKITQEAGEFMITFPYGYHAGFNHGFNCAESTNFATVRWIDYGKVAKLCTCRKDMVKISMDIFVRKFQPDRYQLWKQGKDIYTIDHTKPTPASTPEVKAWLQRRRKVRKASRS
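Material: GST-tagged GASC-1 (JMJD2C) catalytic fragment, aa 2-372. Input: enzyme final amount 10 nM. Medium: HEPES buffer, pH 7.5, plus ascorbate. Reagent: H3K9me3 peptide substrate, Fe(II), 2-oxoglutarate. Doses: single dose. Times: reaction 30 min RT, detection step 1 h RT. Measured by: LANCE TR-FRET. Evaluation: Fall in 671/618 emission ratio as inhibition.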
T cruzi growth-1 – inhibitors of T. cruzi proliferation | T. cruzi beta-gal in NIH3T3, GalScreen luminescence, 90 h | 5.9% of 77,000 active | AID 624255 | inhibition, % at 8.34 µM;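 active = mean inhibition above about 93%, with at least 55% of replicates each passing it, limit read from the data, passing the limit was not always enough; inconclusive = only one of those two conditions holds; inactive = neither condition holds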
IDH1 R132H inh – inhibitors of human IDH1 R132H | O75874 | IDH1 R132H reductase, diaphorase/resazurin fluorescence, 60 min | inhibition, % at 10 µM | 0.18% of 70,000 active | AID 624101; in the data active = inhibition above about 34%; inconclusive = no clear call, values can overlap the other calls; inactive = below about 11%;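 note: 0% = DMSO and 100% = no enzyme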
T cruzi growth-2 – Trypanosoma cruzi proliferation inhibition. shares compounds with T cruzi growth-1. T. cruzi beta-gal in NIH3T3, GalScreen luminescence, 90 h. inhibition, % at 8.35 µM. 72% of 5,600 active;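 active = mean replicate inhibition above about 95% and at least 55% of replicates individually reaching it, limit read from the data; inconclusive = only one of the two criteria is met; inactive = neither criterion is met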
T cruzi growth-3 – Trypanosoma cruzi proliferation inhibition; T. cruzi beta-gal in NIH3T3, GalScreen luminescence, 90 h; AID 651740; shares compounds with T cruzi growth-1; 21% of 5,600 active; inhibition, % at 2.09 µM;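 active = mean inhibition above about 95%, with at least 55% of replicates also reaching it, limit read from the data; inconclusive = meets just one of the two conditions; inactive = meets neither condition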;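 note: plate controls were neutral control median for no effect and positive control median for full effect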
3T3 cytotox – cytotoxicity in mouse NIH/3T3 fibroblasts | shares compounds with T cruzi growth-1 | 14% of 5,600 active | NIH/3T3 viability, CellTiter-Glo ATP luminescence, 90 h | AID 651742 | cytotoxicity (signal decrease), % at 8.35 µM;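 active = mean signal decrease across replicates above about 35% based on untreated-well scatter, with enough replicates individually passing, limit read from the data; inconclusive = no rule stated though some were filed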;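 note: 0% = median of neutral control wells and 100% = median of positive control wells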
NIH3T3 tox 2 – kills mouse NIH/3T3 fibroblasts | NIH/3T3 viability, CellTiter-Glo ATP luminescence, 90 h | AID 651744 | shares compounds with T cruzi growth-1 | inhibition, % at 24.9 µM | 56% of 5,600 active;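 active = mean loss of cell viability signal at or above a set limit, and enough replicates individually reaching it; inconclusive = meets only the mean limit or only the replicate share; inactive = meets neither condition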;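 note: 0% = median of neutral control wells and 100% = median of positive control wells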
* marks the source's active call; other numbers are inactive results; ? = inconclusive; · = no result given. The entries come from a sample that favours hits as a whole.

SMILES | KDM4C inh | T cruzi growth-1 | IDH1 R132H inh | T cruzi growth-2 | T cruzi growth-3 | 3T3 cytotox | NIH3T3 tox 2
CN1c2ccc(C#Cc3cccnc3)cc2[C@@H]2[C@@H](CCN2C(=O)C2CCCC2)[C@@H]1CO | 6 | · | · | · | · | · | ·
C[C@H]1CCCCO[C@H](CN(C)S(=O)(=O)c2cccs2)[C@@H](C)CN([C@@H](C)CO)C(=O)c2cc(NS(=O)(=O)c3ccccc3)ccc2O1 | -1 | 105* | · | 106* | 37 | -10 | -24
CCS(=O)(=O)N1CCCCN2[C@@H](CO)[C@@H](c3ccc(-c4ccccc4C)cc3)[C@@H]2C1 | -2 | ? | · | 97* | -2 | ? | 79*
COc1ccc(-c2ccc3c(c2)[C@H]2[C@H](CCN2S(=O)(=O)c2ccc(F)cc2)[C@H](CO)N3C)cc1 | 4 | · | · | · | · | · | ·
COc1ccc(C#Cc2ccc3c(c2)[C@H]2[C@H](CCN2C(=O)c2ccccc2F)[C@H](CO)N3)cc1 | -1 | ? | · | 106* | 99* | 43* | 62*
N#C[C@@H]1[C@H](c2ccc(C#Cc3ccccc3F)cc2)[C@@H](CO)N1C(=O)C1CCC1 | -5 | ? | · | 89 | 89 | 11 | 102*
COc1ccc(NC(=O)Nc2ccc3c(c2)CC(=O)N([C@H](C)CO)C[C@H](C)[C@@H](CN(C)C(=O)Nc2ccccc2)O3)cc1 | -3 | · | 0 | · | · | · | ·
O=C(Nc1ccccc1F)N1CCCCN2[C@H](CO)[C@@H](c3ccc(C#Cc4ccccc4)cc3)[C@H]2C1 | -1 | 89 | · | · | · | · | ·
C[C@H](O)C#Cc1ccc2c(c1)O[C@H](CN(C)Cc1ccncc1)[C@@H](C)CN([C@H](C)CO)S2(=O)=O | -1 | 57 | 8 | · | · | · | ·
O=C(c1ccccc1Cl)N1CCN(c2ccc([N+](=O)[O-])c(NCc3cccnc3)c2)CC1 | · | · | 0 | · | · | · | ·
O=C(C[C@H]1CC[C@@H]2[C@H](COC[C@H](O)CN2Cc2cccc(C(F)(F)F)c2)O1)NCc1ccc(Cl)cc1 | 2 | 144* | · | 103* | 7 | 13 | 99*
C[C@H](CO)N1C[C@H](C)[C@@H](CN(C)C(=O)c2cccc(F)c2)Oc2cc(C#CC3CC3)ccc2S1(=O)=O | -3 | · | · | · | · | · | ·
C[C@@H]1CN([C@@H](C)CO)S(=O)(=O)c2ccc(-c3ccccc3)cc2O[C@@H]1CN(C)C(=O)c1ccc2c(c1)OCO2 | 6 | · | 0 | · | · | · | ·
CCOc1ccc(NC(=O)C(C)n2nc(C)c([N+](=O)[O-])c2C)cc1 (centres undefined) | · | · | 0 | · | · | · | ·
Cc1noc(C)c1NC(=O)Nc1ccc2c(c1)C(=O)N(C)[C@@H]1CC[C@H](CC(=O)N[C@@H]3CCN(Cc4ccccc4)C3)O[C@@H]1CO2 | 2 | 27 | · | · | · | · | ·
COc1ccc(C#Cc2ccc3c(c2)[C@@H]2[C@@H](CCN2C(=O)C2CCCCC2)[C@@H](CO)N3)cc1 | -1 | 101* | · | 101* | 86 | 27 | 95*
COc1ccc(-c2cc3ccccc3oc2=O)cc1NC(=O)COc1ccc(Br)cc1 | · | · | 0 | · | · | · | ·
Cc1cccc(S(=O)(=O)N2CCCCN3[C@H](C2)[C@H](c2ccc(C#C[C@H](C)O)cc2)[C@@H]3CO)c1 | 1 | 110* | · | 110* | 63 | 41* | 14
Cc1noc(C)c1NC(=O)Nc1ccc2c(c1)C(=O)N([C@H](C)CO)C[C@H](C)[C@H](CN(C)Cc1ccc(C(=O)O)cc1)OCCCC[C@@H](C)O2 | -1 | 20 | · | · | · | · | ·
COc1cccc(NC(=O)N2[C@@H](CO)[C@H](c3ccccc3)[C@@H]2CNC(C)C)c1 | 2 | 102* | · | 101* | 42 | -18 | -13
